Among the data in ChEMBL document CHEMBL1128251, “Antimalarial activity of new dihydroartemisinin derivatives. 6. alpha-Alkylbenzylic ethers” (J Med Chem, 1995) are IC50 values, retold here.

The test system of test [1] is Plasmodium falciparum. Nature of the test: In vitro antimalarial activity against Plasmodium falciparum D6 (Sierra Leone I). The format is functional, organism-based. The gist of the method: (§1)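 Clones D-6 and W-2 tested in parallel. Compounds dissolved in DMSO, diluted 400-fold in RPMI 1640 with 25 mM Hepes, 32 mM NaHCO3 and 10% human plasma, then serially diluted 2-fold over 11 concentrations. Parasites preexposed 48 h at 37 °C under 5% O2/5% CO2/90% N2, then [3H]hypoxanthine added for 18 h; DNA harvested, uptake counted by scintillation. IC50 from logistic dose-response model; arithmetic mean of ≥3 runs.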

Test [2] concerns Plasmodium falciparum. Nature of the test: In vitro antimalarial activity against Plasmodium falciparum W2 Indochina. The format is functional, organism-based. The procedure, abridged: as §1

≈ marks a conversion by molar mass, not a printed value.

As usually defined, the IC50 is the concentration that inhibits the measured activity by half. Lower therefore signals inhibition by little substance. As to `CCOC(=O)C[C@@H](O[C@H]1O[C@@H]2O[C@@]3(C)CC[C@H]4[C@H](C)CCC([C@H]1C)[C@@]24OO3)c1ccccc1` (some centres undefined), the IC50 in the test with Plasmodium falciparum [1] came to 0.496 ng/mL (≈ 1.08 nM); in the test on Plasmodium falciparum [2] it was 0.213 ng/mL (≈ 0.463 nM).

`CCC[C@H](Cc1ccccc1)O[C@H]1O[C@@H]2O[C@@]3(C)CC[C@H]4[C@H](C)CCC([C@H]1C)[C@@]24OO3` (some centres undefined): the values for the IC50 in the test with Plasmodium falciparum [1] and with Plasmodium falciparum [2] were 3.05 ng/mL (≈ 7.08 nM) and 1.92 ng/mL (≈ 4.45 nM), respectively.

In the case of `CCC[C@@H](Cc1ccccc1)O[C@H]1O[C@@H]2O[C@@]3(C)CC[C@H]4[C@H](C)CCC([C@H]1C)[C@@]24OO3` (some centres undefined), the IC50 with Plasmodium falciparum [1] was 0.972 ng/mL (≈ 2.26 nM); with Plasmodium falciparum [2], 0.697 ng/mL (≈ 1.62 nM).

With `COC(=O)c1ccc([C@H](C)O[C@H]2O[C@@H]3O[C@@]4(C)CC[C@H]5[C@H](C)CCC([C@H]2C)[C@@]35OO4)cc1` (some centres undefined), the results for the IC50 with Plasmodium falciparum [1] and with Plasmodium falciparum [2] were 0.692 ng/mL (≈ 1.55 nM) and 0.335 ng/mL (≈ 0.751 nM), respectively.

With `CCOC(=O)C[C@H](O[C@H]1O[C@@H]2O[C@@]3(C)CC[C@H]4[C@H](C)CCC([C@H]1C)[C@@]24OO3)c1ccc([N+](=O)[O-])cc1` (some centres undefined), the IC50 with Plasmodium falciparum [1] was 0.246 ng/mL (≈ 0.487 nM); with Plasmodium falciparum [2], 0.0487 ng/mL (≈ 0.0963 nM).

For `C[C@@H]1CCC2[C@@H](C)[C@@H](O[C@H](C)c3ccc(C(=O)O)cc3)O[C@@H]3O[C@@]4(C)CC[C@@H]1[C@@]23OO4` (some centres undefined), the IC50 came to 5.77 ng/mL (≈ 13.3 nM) in the test with Plasmodium falciparum [1] and 2.54 ng/mL (≈ 5.86 nM) with Plasmodium falciparum [2].

As to `C[C@@H]1CCC2[C@@H](C)[C@@H](O[C@H](C)c3ccc(C(F)(F)F)cc3)O[C@@H]3O[C@@]4(C)CC[C@@H]1[C@@]23OO4` (some centres undefined), the IC50 worked out at 1.46 ng/mL (≈ 3.19 nM) with Plasmodium falciparum [1] and 1.15 ng/mL (≈ 2.51 nM) with Plasmodium falciparum [2].

In the case of `COC(=O)c1ccc([C@@H](C)O[C@H]2O[C@@H]3O[C@@]4(C)CC[C@H]5[C@H](C)CCC([C@H]2C)[C@@]35OO4)cc1` (some centres undefined), the IC50 in the test with Plasmodium falciparum [1] amounted to 0.921 ng/mL (≈ 2.06 nM); in the test with Plasmodium falciparum [2], 0.337 ng/mL (≈ 0.754 nM).

`C[C@@H]1CCC2[C@@H](C)[C@@H](O[C@H](CC(=O)O)c3ccc([N+](=O)[O-])cc3)O[C@@H]3O[C@@]4(C)CC[C@@H]1[C@@]23OO4` (some centres undefined): the IC50 in the test with Plasmodium falciparum [1] was found to be 2.87 ng/mL (≈ 6.01 nM); in the test on Plasmodium falciparum [2] it was 1.35 ng/mL (≈ 2.82 nM).

Regarding `CCOC(=O)C[C@@H](O[C@H]1O[C@@H]2O[C@@]3(C)CC[C@H]4[C@H](C)CCC([C@H]1C)[C@@]24OO3)c1ccc([N+](=O)[O-])cc1` (some centres undefined), the IC50 in the test on Plasmodium falciparum [1] is 0.563 ng/mL (≈ 1.11 nM); in the test with Plasmodium falciparum [2], 0.23 ng/mL (≈ 0.454 nM).

Consider `C[C@H](O[C@H]1O[C@@H]2O[C@@]3(C)CC[C@H]4[C@H](C)CCC([C@H]1C)[C@@]24OO3)c1ccc(C(=O)O)cc1` (some centres undefined), for which the IC50 in the test on Plasmodium falciparum [1] came to 2.94 ng/mL (≈ 6.79 nM); with Plasmodium falciparum [2], 1.23 ng/mL (≈ 2.85 nM).

With `CCOC(=O)[C@H](O[C@H]1O[C@@H]2O[C@@]3(C)CC[C@H]4[C@H](C)CCC([C@H]1C)[C@@]24OO3)c1ccccc1` (some centres undefined), the IC50 in the test with Plasmodium falciparum [1] stood at 0.287 ng/mL (≈ 0.643 nM); in the test with Plasmodium falciparum [2], 0.0938 ng/mL (≈ 0.21 nM).

As for `CCOC(=O)[C@@H](O[C@H]1O[C@@H]2O[C@@]3(C)CC[C@H]4[C@H](C)CCC([C@H]1C)[C@@]24OO3)c1ccccc1` (some centres undefined), the values for the IC50 in the test on Plasmodium falciparum [1] and with Plasmodium falciparum [2] were 0.509 ng/mL (≈ 1.14 nM) and 0.227 ng/mL (≈ 0.507 nM), respectively.

Consider `CCOC(=O)C[C@H](O[C@H]1O[C@@H]2O[C@@]3(C)CC[C@H]4[C@H](C)CCC([C@H]1C)[C@@]24OO3)c1ccccc1` (some centres undefined), for which the IC50 in the test with Plasmodium falciparum [1] worked out at 0.459 ng/mL (≈ 0.997 nM); in the test with Plasmodium falciparum [2], 0.144 ng/mL (≈ 0.312 nM).

In the case of `C[C@@H]1[C@H](OCc2ccc(C(=O)O)cc2)O[C@@H]2O[C@@]3(C)CC[C@@H]4[C@@H](C)CC[C@@H]1[C@]24OO3` [ARTELINIC ACID], the 50% inhibitory concentration (IC50) with Plasmodium falciparum [1] stood at 4.87 ng/mL (≈ 11.6 nM); in the test with Plasmodium falciparum [2], 2.08 ng/mL (≈ 4.97 nM).

Turning to `CO[C@H]1O[C@@H]2O[C@@]3(C)CC[C@H]4[C@H](C)CC[C@@H]([C@H]1C)[C@@]24OO3` [ARTEMETHER], the figures for the IC50 in the test on Plasmodium falciparum [1] and in the test with Plasmodium falciparum [2] were 0.869 ng/mL (≈ 2.91 nM) and 0.301 ng/mL (≈ 1.01 nM), respectively.

Consider `C[C@@H]1CC[C@H]2[C@@H](C)C(=O)O[C@@H]3O[C@@]4(C)CC[C@@H]1[C@]32OO4` [ARTEMISININ], for which the figures for the IC50 with Plasmodium falciparum [1] and with Plasmodium falciparum [2] were 2.3 ng/mL (≈ 8.15 nM) and 1.01 ng/mL (≈ 3.6 nM), respectively.
